Measured values from publication PMC9399017 (European Journal of Drug Metabolism and Pharmacokinetics, 2022).
Several values for one entry are separate records, joined by “and”; a condition that tells them apart may be missing. Identical values can stand only once.

Key:
[1] = Population pharmacokinetic; assay type: in vivo, human (patients with advanced cancers); details: for Duration of constant (zero-order) release into depot, D1, capsule, Estimate (% RSE): hard gelatin capsule
Summary of the method: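 Patients took immediate-release capsules or film-coated tablets orally. Sampling was intensive in cycle 1 and sparse for up to 5 cycles. Lithium-heparin blood was processed to plasma within about 30 min, protein-precipitated, and measured by validated LC-MS/MS (2.00‒500 ng/mL; LLOQ 2.00 ng/mL). FOCE-I mixed-effects fits tested 1–3-compartment models with fixed allometric weight exponents and per-cycle interoccasion variability. Percentiles came from bootstrap.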

[2] = test system: major CYP isoenzymes, including CYP3A4; details: in vitro; cited from earlier work
[3] = test system: CYP3A; details: humans; cited from earlier work
[4] = between-subject variability, NONMEM estimate
[5] = between-subject variability, bootstrap
[6] = final PopPK model, NONMEM estimate

CNC(=O)c1cccc2cc(Oc3ccnc4cc(OCC5(N)CC5)c(OC)cc34)ccc12 [lucitanib]
Dose proportionality (post hoc ETA versus dose) ([1]; 5 to 30 mg lucitanib, visual inspection): consistent with dose proportionality
Effect of co-administration of fulvestrant on lucitanib pharmacokinetics ([1]; 17 of 403 patients with concomitant fulvestrant): no effect
Residual error (proportional), Estimate (% RSE) ([1]; NONMEM estimate): 33.6% (2.30%)
CL/F BSV (log-proportional), Estimate (% RSE) [1, 4]: 47.8% (5.69%)
D1 BSV (log-proportional), Estimate (% RSE) [1, 4]: 60.1% (18.6%)
Vc/F BSV (log-proportional), Estimate (% RSE) [1, 4]: 58.6% (6.97%)
Vp/F BSV (log-proportional), Estimate (% RSE) [1, 4]: 76.7% (9.10%)
CL/F BSV (log-proportional), Bootstrap median (2.5th, 97.5th percentile) [1, 5]: 47.5% (42.8%, 53.2%)
D1 BSV (log-proportional), Bootstrap median (2.5th, 97.5th percentile) [1, 5]: 58.7% (41.3%, 75.8%)
Vc/F BSV (log-proportional), Bootstrap median (2.5th, 97.5th percentile) [1, 5]: 58.9% (51.3%, 67.5%)
Vp/F BSV (log-proportional), Bootstrap median (2.5th, 97.5th percentile) [1, 5]: 75.2% (60.0%, 88.8%)
Residual error (proportional), Bootstrap median (2.5th, 97.5th percentile) ([1]; bootstrap): 33.5% (32.0%, 34.8%)
Duration of constant release into depot for capsule, D1, Bootstrap median (2.5th, 97.5th percentile) ([1]; capsule, nonparametric bootstrap): 0.812 (0.629, 0.956) h
Effect of concomitant proton pump inhibitors on lucitanib absorption ([1]; concomitant PPI): no clinically significant effect
Ratio of F with concomitant PPI/without PPI, 95% CI ([1]; concomitant proton pump inhibitor, n = 152, not significant): 0.83–1.08
Reduction in F with concomitant PPI (estimated effect size) ([1]; concomitant proton pump inhibitor, not clinically significant): 6.5%
CL/F and Vc/F correlation, Estimate (% RSE) ([1]; correlation of random effects, NONMEM estimate): 0.596 (6.30%)
CL/F and Vc/F correlation, Bootstrap median (2.5th, 97.5th percentile) ([1]; correlation of random effects, bootstrap): 0.595 (0.469, 0.721)
Duration of zero-order release, D1, tablet ([1]; film-coated tablet, final PopPK model): 0.243 h
Apparent central volume, Vc/F, Estimate (% RSE) [1, 6]: 63.8 (5.08%) L/70 kg
Apparent distribution clearance, Q/F, Estimate (% RSE) [1, 6]: 6.23 (8.41%) L/h/70 kg
Apparent peripheral volume, Vp/F, Estimate (% RSE) [1, 6]: 69.1 (6.81%) L/70 kg
Effect of formulation on D1 (tablet to capsule ratio), Estimate (% RSE) [1, 6]: 0.299 (19.4%)
First-order absorption rate constant, Ka, Estimate (% RSE) [1, 6]: 4.86 1/h and 4.86 (12.6%) 1/h
Apparent clearance, CL/F, Estimate (% RSE) ([1]; final PopPK model, NONMEM estimate, oral 5-30 mg QD, 403 patients): 1.90 (2.75%) L/h/70 kg
Duration of constant (zero-order) release into depot, D1, capsule, Estimate (% RSE) ([1]; final PopPK model): 0.814 (22.2%) h
Duration of constant (zero-order) release into depot, D1, capsule, Estimate (% RSE) ([1]; final PopPK model, listed as Lucitanib): 0.814 h
half-life ([1]; human, plasma, oral): 8.58 min
Apparent central volume, Vc/F, Bootstrap median (2.5th, 97.5th percentile) ([1]; nonparametric bootstrap): 63.4 (57.3, 70.6) L/70 kg
Apparent distribution clearance, Q/F, Bootstrap median (2.5th, 97.5th percentile) ([1]; nonparametric bootstrap): 6.30 (5.29, 7.72) L/h/70 kg
Apparent peripheral volume, Vp/F, Bootstrap median (2.5th, 97.5th percentile) ([1]; nonparametric bootstrap): 68.9 (61.0, 79.1) L/70 kg
Effect of formulation on D1 (tablet to capsule ratio), Bootstrap median (2.5th, 97.5th percentile) ([1]; nonparametric bootstrap): 0.343 (0.178, 0.630)
First-order absorption rate constant, Ka, Bootstrap median (2.5th, 97.5th percentile) ([1]; nonparametric bootstrap): 4.77 (2.94, 8.21) 1/h
Apparent clearance, CL/F, Bootstrap median (2.5th, 97.5th percentile) ([1]; nonparametric bootstrap, 1000 replicates): 1.90 (1.80, 2.00) L/h/70 kg
Variance in Vc/F explained by body weight ([1]; present dataset): 11%
D1 values, both immediate-release formulations ([1]; tablet and capsule): < 1 h
D1 shorter for tablets versus capsules ([1]; tablet vs capsule): 70%

C[C@]12CC[C@@H]3c4ccc(O)cc4C[C@@H](CCCCCCCCC[S+]([O-])CCCC(F)(F)C(F)(F)F)[C@H]3[C@@H]1CC[C@@H]2O (stereo partly drawn) [Fulvestrant, fulvestrant]
Inhibition of major CYP isoenzymes [2]: did not significantly inhibit
Change in exposure to a CYP3A substrate (midazolam) [3]: nor did it change the exposure
